Measurements taken from ChEMBL document CHEMBL5584288, “Synthesis, biological evaluation and metadynamics simulations of novel N-methyl β-sheet breaker peptides as inhibitors of Alzheimer's β-amyloid fibrillogenesis” (RSC Med Chem, 2024).
Activity calls are given as the source filed them. No cut-off for these calls is given here. Square brackets hold non-standard residues; d marks the D form. Peptide text beside a SMILES is read from it. Sar = CNCC(=O)O

Assays:
SH-SY5Y [1] = test: Cytoprotective activity against amyloid beta (25 to 35 residues)-induced toxicity in human SH-SY5Y cells assessed as increase in cell viability at 100 uM incubated for 24 hrs by MTT assay relative to control; format: functional
Procedure, shortened: (§1)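 SH-SY5Y cells seeded at 2.0 × 10^4 per well, after 24 h exposed to Aβ25–35 (100.0 μM; DMSO stock 12.5 mM) for 48 h, washed twice with PBS, then given test peptides for a further 24 h. MTT read-out as in cytotoxicity assay. Viability relative to untreated control cells. Mean ± SD of six measurements from three independent experiments.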

[2] = target: Amyloid-beta precursor protein (Homo sapiens) (UniProt P05067); test: Inhibition of amyloid beta (1 to 42) (unknown origin) aggregation assessed as reduction in amyloid beta fibril formation at 200 uM incubated for 12 hrs by ThT-based fluorescence analysis
Amyloid-beta precursor protein (Homo sapiens), sequence (P05067 whole entry): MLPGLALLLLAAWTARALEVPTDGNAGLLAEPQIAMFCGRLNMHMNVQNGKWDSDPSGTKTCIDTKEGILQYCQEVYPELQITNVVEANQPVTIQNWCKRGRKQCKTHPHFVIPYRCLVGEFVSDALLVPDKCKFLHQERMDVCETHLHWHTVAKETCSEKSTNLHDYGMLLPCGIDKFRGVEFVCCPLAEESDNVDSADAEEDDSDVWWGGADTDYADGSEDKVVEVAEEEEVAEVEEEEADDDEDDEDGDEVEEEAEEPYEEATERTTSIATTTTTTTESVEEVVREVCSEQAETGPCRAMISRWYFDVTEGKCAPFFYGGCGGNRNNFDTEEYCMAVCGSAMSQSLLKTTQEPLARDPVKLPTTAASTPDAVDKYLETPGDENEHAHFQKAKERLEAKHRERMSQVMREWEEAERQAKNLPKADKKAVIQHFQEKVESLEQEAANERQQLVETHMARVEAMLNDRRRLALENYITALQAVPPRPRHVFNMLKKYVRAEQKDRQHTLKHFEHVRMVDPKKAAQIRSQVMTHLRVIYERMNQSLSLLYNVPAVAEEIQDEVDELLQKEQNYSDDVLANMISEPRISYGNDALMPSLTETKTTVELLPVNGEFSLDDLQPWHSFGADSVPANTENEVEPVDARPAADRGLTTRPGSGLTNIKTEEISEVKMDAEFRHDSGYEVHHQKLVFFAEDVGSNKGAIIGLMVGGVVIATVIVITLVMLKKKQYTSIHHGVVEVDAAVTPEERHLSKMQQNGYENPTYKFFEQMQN
Procedure, shortened: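 Aβ1–42 (20 μM) incubated alone or with peptide (200 μM, tenfold molar excess) plus ThT (10 μM) in 20 mM Tris-HCl pH 7.4 at 20 °C. Real-time fluorescence (excitation 450 nm, emission 482 nm) recorded every 30 min for ~12 h. Intensity plotted against time. Three independent experiments.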

SH-SY5Y [3] = test: Cytotoxicity against human SH-SY5Y cells assessed as reduction in cell viability at 10 to 100 uM after 48 hrs by MTT assay; format: toxicity, cell-based; settings: dose 10-100 µM
Procedure, shortened: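 Human SH-SY5Y neuroblastoma cells in DMEM with 10% FBS, penicillin/streptomycin, 37 °C, 5% CO2. Seeded at 1.5 × 10^4 per well, treated after 24 h, exposed 48 h. MTT 0.50 mg mL⁻¹ for 4 h at 37 °C, formazan dissolved in DMSO, absorbance 570 nm. Viability expressed as % mitochondrial redox activity of untreated control.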

SH-SY5Y [4] = test: Cytoprotective activity against amyloid beta (25 to 35 residues)-induced toxicity in human SH-SY5Y cells assessed as increase in cell viability incubated for 24 hrs by MTT assay; format: functional, cell-based; settings: dose 10-100 µM; procedure, shortened: as §1
[5] = Drug uptake in human SH-SY5Y cells at 100 uM by UHPLC-HR MS analysis; format: ADME, cell-based
Procedure, shortened: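 SH-SY5Y cells seeded at 2.0 × 10^6 per 100 mm dish, treated after 24 h with peptides (100 μM) in FBS-free medium. Cell pellets quenched and extracted, sonicated 5 min, centrifuged 3500 rpm at 0 °C for 10 min. Supernatant lyophilized, reconstituted in acetonitrile and analysed by UHPLC-HR TOF-MS/MS, with extracted ion chromatograms of protonated molecular ions.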

SH-SY5Y [6] = test: Cytoprotective activity against amyloid beta (25 to 35 residues)-induced toxicity in human SH-SY5Y cells assessed as increase in cell viability at 10 uM incubated for 24 hrs by MTT assay relative to control; format: functional; procedure, shortened: as §1

Row | Compound | Activity (SH-SY5Y [1]) | inhibition [2] | Activity (SH-SY5Y [3]) | Activity (SH-SY5Y [4]) | Drug uptake [5] | Activity (SH-SY5Y [6])
1 | CC(=O)N[C@@H](CCCCN)C(=O)N(C)CC(=O)N[C@H](C(=O)N[C@@H](Cc1ccccc1)C(=O)N[C@@H](Cc1ccccc1)C(=O)N(C)CC(=O)N[C@@H](CCC(=O)O)C(N)=O)C(C)C (Ac-K[Sar]VFF[Sar]E-NH2) | 142.1% | Active | Non-Toxic | Dose-Dependent Effect | Active | –
2 | Ac-LPFFD-NH2 | 110.8% | Active | Non-Toxic | Dose-Dependent Effect | – | –
3 | CC(=O)N[C@@H](Cc1ccccc1)C(=O)N[C@@H](CCCCN)C(=O)N[C@@H](CCC(=O)O)C(=O)N(C)CC(=O)N(C)CC(=O)N[C@H](C(N)=O)C(C)C (Ac-FKE[Sar][Sar]V-NH2) | – | Active | – | – | – | –
4 | CC[C@H](C)[C@H](NC(C)=O)C(=O)N[C@H](C(=O)N(C)CC(=O)N[C@@H](CC(C)C)C(=O)N[C@@H](CCSC)C(=O)N[C@H](C(=O)NCC(=O)N(C)CC(=O)N[C@H](C(N)=O)C(C)C)C(C)C)[C@@H](C)CC | – | Active | – | – | – | –
5 | CC(=O)N[C@@H](CCCCN)C(=O)N(C)CC(=O)N[C@H](C(=O)N[C@@H](Cc1ccccc1)C(=O)N(C)CC(=O)N[C@@H](CCC(=O)O)C(N)=O)C(C)C (Ac-K[Sar]VF[Sar]E-NH2) | – | Active | Non-Toxic | Dose-Dependent Effect | Active | ~30%
